ChEMBL document CHEMBL1153479, “C29 sterols with a cyclopropane ring at C-25 and 26 from the Vietnamese marine sponge Ianthella sp. and their anticancer properties” (Bioorg Med Chem Lett, 2009)
Activity calls are given as the source filed them. No cut-off for these calls is given here.

Legend:
MCF7 = assay: Cytotoxicity against human MCF7 cells by MTT assay; format: functional, cell-based
Procedure, shortened: (§1)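 Cytotoxicity was read by MTT assay on human tumour lines: A549 lung, HT-29 colon, MCF-7 breast, SK-OV-3 ovary, and HL-60 and U937 leukaemia. Results are given as IC50 (μM), with values below 100 μM counted as active. A positive control was included.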

HL-60 [1] = assay: Cytotoxicity against human HL60 cells by MTT assay; format: functional, cell-based; procedure, shortened: as §1
U-937 = assay: Cytotoxicity against human U937 cells by MTT assay; format: functional, cell-based; procedure, shortened: as §1
A549 = assay: Cytotoxicity against human A549 cells by MTT assay; format: functional, cell-based; procedure, shortened: as §1
HL-60 [2] = assay: Induction of apoptosis in human HL60 cells assessed as increase in number of apoptotic body with condensed and fragmented nuclei at 21.3 uM after 6 to 24 hrs by H33342 staining method; format: functional, cell-based
Procedure, shortened: (§2)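 HL-60 cells at 3×10^5 cells/mL were exposed for 6, 12 and 24 h, washed twice with PBS and stained with 1 mg/mL Hoechst 33342 (30 min, 37°C). Apoptotic bodies, seen as condensed and fragmented nuclei, were scored by fluorescence microscopy at ×400.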

HL-60 [3] = assay: Cell cycle distribution in human HL60 cells assessed as cell cycle accumulation at sub-G1 phase at 21.3 uM after 12 hrs by flow cytometry; format: functional
Procedure, shortened: (§3)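 HL-60 cells exposed for 6, 12 or 24 h, then washed twice in PBS and fixed in 70% ethanol (30 min, 4°C). After a PBS rinse they were stained in the dark with 50 μg/mL propidium iodide plus 50 μg/mL RNase A (30 min, 37°C). DNA content was read by flow cytometry, and the sub-G1 hypodiploid fraction was taken from the DNA histograms.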

HT-29 = assay: Cytotoxicity against human HT-29 cells by MTT assay; format: functional, cell-based; procedure, shortened: as §1
HL-60 [4] = assay: Cell cycle distribution in human HL60 cells assessed as cell cycle accumulation at sub-G1 phase at 21.3 uM after 24 hrs by flow cytometry; format: functional; procedure, shortened: as §3
SK-OV-3 = assay: Cytotoxicity against human SKOV3 cells by MTT assay; format: functional, cell-based; procedure, shortened: as §1
HL-60 [5] = assay: Cell cycle distribution in human HL60 cells assessed as cell cycle accumulation at sub-G1 phase at 21.3 uM after 6 hrs by flow cytometry; format: functional; procedure, shortened: as §3
HL-60 [6] = assay: Cell cycle distribution in human HL60 cells assessed as cell cycle accumulation at sub-G1 phase at 19.9 uM after 12 hrs by flow cytometry; format: functional; procedure, shortened: as §3
HL-60 [7] = assay: Cell cycle distribution in human HL60 cells assessed as cell cycle accumulation at sub-G1 phase at 19.9 uM after 24 hrs by flow cytometry; format: functional; procedure, shortened: as §3
HL-60 [8] = assay: Induction of apoptosis in human HL60 cells assessed as increase in number of apoptotic body with condensed and fragmented nuclei at 19.9 uM after 6 to 24 hrs by H33342 staining method; format: functional, cell-based; procedure, shortened: as §2
HL-60 [9] = assay: Cell cycle distribution in human HL60 cells assessed as cell cycle accumulation at sub-G1 phase at 19.9 uM after 6 hrs by flow cytometry; format: functional; procedure, shortened: as §3
HL-60 [10] = assay: Cell cycle distribution in human HL60 cells assessed as cell cycle accumulation at sub-G1 phase at 21.5 uM after 24 hrs by flow cytometry; format: functional; procedure, shortened: as §3
HL-60 [11] = assay: Induction of apoptosis in human HL60 cells assessed as increase in number of apoptotic body with condensed and fragmented nuclei at 21.5 uM after 6 to 24 hrs by H33342 staining method; format: functional, cell-based; procedure, shortened: as §2
HL-60 [12] = assay: Cell cycle distribution in human HL60 cells assessed as cell cycle accumulation at sub-G1 phase at 21.5 uM after 6 hrs by flow cytometry; format: functional; procedure, shortened: as §3
HL-60 [13] = assay: Cell cycle distribution in human HL60 cells assessed as cell cycle accumulation at sub-G1 phase at 21.5 uM after 12 hrs by flow cytometry; format: functional; procedure, shortened: as §3

Compound	IC50 (MCF7) [µM]	IC50 (HL-60 [1]) [µM]	IC50 (U-937) [µM]	IC50 (A549) [µM]	Activity (HL-60 [2])	Activity (HL-60 [3]) [%]	IC50 (HT-29) [µM]	Activity (HL-60 [4]) [%]	IC50 (SK-OV-3) [µM]	Activity (HL-60 [5]) [%]	Activity (HL-60 [6]) [%]	Activity (HL-60 [7]) [%]	Activity (HL-60 [8])	Activity (HL-60 [9]) [%]	Activity (HL-60 [10]) [%]	Activity (HL-60 [11])	Activity (HL-60 [12]) [%]	Activity (HL-60 [13]) [%]
CC(CCC(C)C1CCC2C3CC4OC45CC(O)CCC5(C)C3CCC12C)C1CC1C (stereo unspecified)	19.4	21.3	19.9	9.8	Active	24.92	69.9	51.33	22.6	11.8	–	–	–	–	–	–	–	–
C[C@H](CC[C@@H](C)[C@H]1CC[C@H]2[C@@H]3CC(=O)C4=CC(=O)CC[C@]4(C)[C@H]3CC[C@]12C)[C@@H]1C[C@H]1C	17.8	19.9	22.1	8.4	–	–	48.2	–	16.2	–	21.85	48.83	Active	11.19	–	–	–	–
O=C1c2c(O)ccc(O)c2C(=O)c2c(NCCNCCO)ccc(NCCNCCO)c21 [MITOXANTRONE]	7.1	6.3	6.2	8	–	–	8.7	–	9.8	–	–	–	–	–	–	–	–	–
C[C@H](CC[C@@H](C)[C@H]1CC[C@H]2[C@@H]3CC=C4C[C@@H](O)CC[C@]4(C)[C@H]3CC[C@]12C)[C@@H]1C[C@H]1C [PETROSTEROL]	16.4	21.5	18.7	11.5	–	–	46.5	–	19.8	–	–	–	–	–	52.58	Active	12.61	27.4
